Test results from BindingDB's records for doi:10.1016/s0960-894x(02)00170-1 (Kingston University, 2002).

Each compound was assayed against T1, Steryl-sulfatase (Homo sapiens, UniProt P08842) (assay: Compound was evaluated for its inhibitory activity against estrone sulfatase enzyme).
T1 sequence (P08842 whole entry): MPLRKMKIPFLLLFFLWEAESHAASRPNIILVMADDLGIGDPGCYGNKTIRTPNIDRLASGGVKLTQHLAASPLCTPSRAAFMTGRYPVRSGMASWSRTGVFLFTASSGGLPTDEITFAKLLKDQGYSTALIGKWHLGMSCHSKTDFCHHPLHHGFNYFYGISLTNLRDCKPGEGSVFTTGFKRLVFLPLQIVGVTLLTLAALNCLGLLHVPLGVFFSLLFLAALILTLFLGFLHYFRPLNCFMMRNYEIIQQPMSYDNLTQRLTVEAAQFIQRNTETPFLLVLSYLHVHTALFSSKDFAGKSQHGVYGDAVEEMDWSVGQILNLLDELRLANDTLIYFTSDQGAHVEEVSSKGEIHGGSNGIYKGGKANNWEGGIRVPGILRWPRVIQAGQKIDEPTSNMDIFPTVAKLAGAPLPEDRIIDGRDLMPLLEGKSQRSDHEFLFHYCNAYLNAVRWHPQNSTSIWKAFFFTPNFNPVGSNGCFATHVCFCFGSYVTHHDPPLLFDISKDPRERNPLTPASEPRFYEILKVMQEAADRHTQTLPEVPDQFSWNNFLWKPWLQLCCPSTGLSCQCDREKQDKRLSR
Procedure, shortened: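 They are added to tubes holding [3H]estrone sulfate (300,000 dpm) and inhibitor, which was dried from ethanol under nitrogen. Incubation runs 20 min at 37 °C and is quenched with toluene. Radioactivity in the toluene extract is counted. Triplicates are run alongside no-inhibitor controls and boiled-microsome blanks.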

Question: With `COC(=O)c1ccc(-c2ccc(OS(N)(=O)=O)cc2)cc1` as the compound, how does the IC50 read?
Answer: 5.2 µM

Question: How did the IC50 turn out when `CCCOC(=O)c1ccc(-c2ccc(OS(N)(=O)=O)cc2)cc1` was run?
Answer: 3.5 µM

Question: Which IC50 does the source give for `CCCCOC(=O)c1ccc(-c2ccc(OS(N)(=O)=O)cc2)cc1` here?
Answer: 5.8 µM

Question: `CCOC(=O)c1ccc(-c2ccc(OS(N)(=O)=O)cc2)cc1` was tested. Which IC50 did it give?
Answer: 4.2 µM

Question: `N#Cc1ccc(-c2ccc(OS(N)(=O)=O)cc2)cc1` was tested. Which IC50 did it give?
Answer: 6.7 µM

Question: With `Cc1cc(=O)oc2cc(OS(N)(=O)=O)ccc12` [4-methyl-2-oxo-2H-chromen-7-yl sulfamate] as the compound, how does the IC50 read?
Answer: 10 µM

Question: With `NS(=O)(=O)Oc1ccc(-c2ccccc2)cc1` [Sulfamic acid biphenyl-4-yl ester] as the compound, how does the IC50 read?
Answer: 76.1 µM
